Here are results for 14 compounds from PubChem BioAssay.

Calls of active or inactive are those of the source.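 How the source made its calls, unless noted: active means NADPH fluorescence slope more negative than the mean of all samples by about 3 SD, 99.7% confidence; inactive means the rest.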 Where a SMILES comes first, the peptide text is derived from it. The star is where a group is joined. Boc = CC(C)(C)OC(=O)*

Assay [1] in a line: inhibitors of TNFa-induced NFkB p65 translocation, primary screen, imaging, HUVEC, MLSMR starter and 10KST1 sets (AID 438;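 active means inhibition above 20% together with a positive visual image hit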;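 further: compound added about 3h40 before a 20 min TNFalpha stimulation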;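 on inhibition: signal is the nuclear over cytoplasmic p65 intensity ratio per well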). Conditions: HUVEC TNFa-induced p65 nuclear translocation; cell count: measured here: nuclei count (cytotoxicity indicator), at 2.08 µM; inhibition: at 2 µM, stronger effect = higher value, 0% TNFa-plus-vehicle, 100% no-TNFa wells.
A short description of assay [2]: inhibitors of mutant huntingtin aggregation, primary screen, imaging, exon1htt(103Q)mCFP cells, high-content imaging (AID 483;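 active means visual image review flags a hit and inhibition of aggregation exceeds 20%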;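 further: compound exposure lasted 3 days before fixation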;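 on nuclei count: percent of the per-plate median nuclei count of sample wells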). Conditions: exon1htt(103Q)mCFP cell line, aggregate imaging, at 2 µM; inhibition of aggregation: stronger effect = higher value; nuclei count: measured here: cell count, toxicity.
Assay [3] in a line: inhibitors of E-selectin induction by TNFa, primary screen, imaging, HUVEC, immunofluorescence, MLSMR starter and 10KST1 sets (AID 487;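 active means visually confirmed hit in the image check and inhibition above 20%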;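 on inhibition: signal is fraction of cell area covered by stained E-selectin grains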;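 on nuclei count: 100% = median nuclei count of all wells on the same plate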). Conditions: HUVEC TNFalpha-induced E-selectin immunofluorescence imaging, at 2 µM; inhibition: stronger effect = higher value; nuclei count: measured here: cell number, toxicity.
For assay [4], the target named is Voltage-gated potassium channel subunit beta-2 (Rattus norvegicus) (UniProt P62483). As to the kind of experiment: KvBeta enzyme negative modulators, primary screen, biochemical, NADPH fluorescence (AID 622;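 active means fluorescence slope higher than the sample average by over 3 SD, cut at about -0.22 in these data, passing the limit was not always enough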;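 further: slope of raw intensity against log time taken from 70 to 1610 s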). Conditions: recombinant KvBeta, 4-cyanobenzaldehyde reduction, at 10 µM, stronger effect = higher value.
Sequence of Voltage-gated potassium channel subunit beta-2 (Rattus norvegicus) (P62483 whole entry, looked up): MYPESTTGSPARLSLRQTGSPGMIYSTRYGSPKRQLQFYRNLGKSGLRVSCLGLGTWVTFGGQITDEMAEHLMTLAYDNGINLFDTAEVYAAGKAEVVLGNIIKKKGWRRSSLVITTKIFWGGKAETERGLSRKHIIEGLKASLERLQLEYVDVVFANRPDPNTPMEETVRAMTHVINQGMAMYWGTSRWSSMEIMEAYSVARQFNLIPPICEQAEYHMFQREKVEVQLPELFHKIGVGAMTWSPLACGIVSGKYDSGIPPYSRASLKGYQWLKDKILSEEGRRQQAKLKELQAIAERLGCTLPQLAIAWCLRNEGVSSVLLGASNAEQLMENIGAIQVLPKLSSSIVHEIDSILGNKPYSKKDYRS
Assay [5] has the same target. Nature of the assay: KvBeta positive modulators, primary screen, biochemical, NADPH fluorescence (AID 623).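 Further: fluorescence intensity change per second fitted from 20 to 320 s.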 Conditions: Recombinant KvBeta, NADPH fluorescence decrease slope, 10 min; at 10 µM; stronger effect = lower value.
For assay [6], the target named is Muscarinic acetylcholine receptor M4 (Homo sapiens) (UniProt P08173). Nature of the assay: compounds altering M4/GIRK thallium flux, either direction, primary screen, M4 allosteric agonist project, cell-based, HEK293 M4/GIRK, BTC-AM (AID 625;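 active means fluorescence slope after compound addition differing from the mean of all tested samples at 99.7% confidence, mostly higher but some lower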;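 further: thallium influx through GIRK channels coupled to M4 in HEK293 cells with BTC-AM dye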). Conditions: at 10 µM, actives lie on both sides. Put shortly:
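Material: HEK293 cells with M4 receptor and GIRK channels; Times: cells overnight at 37 °C, BTC-AM loading 1 h, reads 2 min total; Technique: kinetic BTC-AM fluorescence sampled at 1 Hz, 10 s pre-addition baseline; Read-out basis: slope over 15–24 s of trace normalized to starting intensity; Controls: carbachol positive, DMSO negative.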

The nature of assay [7]: inhibitors of Sendai virus-induced IRF3 signaling, primary screen, TLR/RLR signaling modifier project, cell-based, Sendai virus stimulus, luciferase, 10K MLSCN set (AID 602276;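 active means inhibition at or above 50% at 10 µM; inactive means inhibition below 50%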;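 further: firefly luciferase from ISG56 promoter only with Renilla not read in this screen; 0% = Sendai virus plus DMSO and 100% = medium plus DMSO without virus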). Conditions: HEK293 RL24 IRF3 luciferase reporter, at 10 µM, stronger effect = higher value. Background: Reporter assays use an easily measured gene product as a stand-in for the process of interest.
A short description of assay [8]: inhibitors of poly I:C-induced TLR3 signaling, primary screen, cell-based, poly I:C stimulus, luciferase, 10K MLSCN set (AID 602277;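 active means inhibition of the reporter signal at or above 50%; inactive means inhibition below 50%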). Conditions: HEK293-TLR3 RL24 IRF3 luciferase reporter, at 10 µM, stronger effect = higher value.

Sequence of Muscarinic acetylcholine receptor M4 (Homo sapiens) (P08173 whole entry, looked up): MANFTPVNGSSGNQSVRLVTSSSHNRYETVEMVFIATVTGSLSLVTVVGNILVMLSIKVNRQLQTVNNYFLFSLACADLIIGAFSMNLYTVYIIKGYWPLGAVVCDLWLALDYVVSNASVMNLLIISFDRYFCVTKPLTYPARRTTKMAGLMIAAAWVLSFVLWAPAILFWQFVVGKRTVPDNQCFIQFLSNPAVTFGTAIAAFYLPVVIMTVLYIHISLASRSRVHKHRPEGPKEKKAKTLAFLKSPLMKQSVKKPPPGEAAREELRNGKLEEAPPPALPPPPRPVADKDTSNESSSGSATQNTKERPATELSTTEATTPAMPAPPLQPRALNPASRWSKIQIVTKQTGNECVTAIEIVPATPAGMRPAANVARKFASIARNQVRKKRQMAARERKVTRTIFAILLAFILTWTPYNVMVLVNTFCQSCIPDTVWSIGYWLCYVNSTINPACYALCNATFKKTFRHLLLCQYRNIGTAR

In the case of `O=C(CN1CCCN(S(=O)(=O)c2ccc(Br)cc2)CC1)Nc1ccc2cn[nH]c2c1`, the cell count in assay [1] stood at 432. The inhibition in assay [1] was -1.3% (inactive); in assay [3], -23.3% (inactive); in assay [7], -14.5% (inactive); in assay [8], 2.45% (inactive). Further, the inhibition of aggregation in assay [2] is 11% (inactive). For the same compound, the figures for the nuclei count in assay [2] and in assay [3] were 103% and 134%, respectively. The values for the fluorescence slope in assay [4] and in assay [6] were -0.517 (inactive) and 0.00424 (inactive), respectively. For the same compound, in assay [5], the NADPH fluorescence slope was -0.000173 (inactive).
As for `COc1cccc(OCc2nc3c4cnn(-c5ccccc5)c4ncn3n2)c1`, the cell count in assay [1] is 418. In addition, the inhibition in assay [1] is -6.7% (inactive); in assay [3], -118% (inactive); in assay [7], 8.13% (inactive); in assay [8] it was -16.4% (inactive). In addition, the inhibition of aggregation in assay [2] is -8.8% (inactive). Moreover, the nuclei count in assay [2] is 104%; in assay [3], 110%. Besides, the values for the fluorescence slope in assay [4] and in assay [6] were -0.576 (inactive) and 0.00593 (inactive), respectively. In addition, the NADPH fluorescence slope in assay [5] is 1.4e-05 (inactive).
`CCCCOC(=O)Cn1c(=N)n(CCN2CCOCC2)c2ccccc21`: the cell count in assay [1] is 488. In addition, the inhibition in assay [1] was 4% (inactive); in assay [3] it was -46.3% (inactive); in assay [7], 8.18% (inactive); in assay [8] it was 17.7% (inactive). In assay [2], the inhibition of aggregation is 7.9% (inactive). For the same compound, the nuclei count in assay [2] is 91.9%; in assay [3], 84.8%. Further, the fluorescence slope in assay [4] is -0.354 (inactive); in assay [6] it was 0.00576 (inactive). The NADPH fluorescence slope in assay [5] is -6.5e-05 (inactive).
Consider `Cc1cccc2cc(C(c3nnnn3C(C)(C)C)N3CCN(C(=O)c4ccco4)CC3)c(=O)[nH]c12` (centres undefined), for which the cell count in assay [1] was found to be 283. The inhibition in assay [1] was -1.9% (inactive); in assay [3] it was -29.9% (inactive); in assay [7], 13.4% (inactive); in assay [8] it was 16% (inactive). In addition, the inhibition of aggregation in assay [2] was -6.7% (inactive). Besides, the values for the nuclei count in assay [2] and in assay [3] were 96.1% and 88.4%, respectively. The fluorescence slope in assay [4] is -0.439 (inactive); in assay [6], 0.00557 (inactive). Moreover, the NADPH fluorescence slope in assay [5] was -5.7e-05 (inactive).
In the case of `O=S(=O)(CCOc1ccccc1)c1nc2ccccc2[nH]1`, the cell count in assay [1] amounted to 332. Also, the inhibition is -11.8% (inactive) in assay [1], -77.3% (inactive) in assay [3], 19.7% (inactive) in assay [7] and 13.7% (inactive) in assay [8]. Moreover, the inhibition of aggregation in assay [2] is -12.8% (inactive). Moreover, the results for the nuclei count in assay [2] and in assay [3] were 99.9% and 106%, respectively. The values for the fluorescence slope in assay [4] and in assay [6] were -0.566 (inactive) and 0.00411 (inactive), respectively. Besides, the NADPH fluorescence slope in assay [5] was -9e-05 (inactive).
As for `CCN1CCCC1CNCc1ccc(Cl)cc1Cl` (centres undefined), the cell count in assay [1] was found to be 474. Also, the inhibition is 13.6% (inactive) in assay [1], -106% (inactive) in assay [3], -5.98% (inactive) in assay [7] and 5.14% (inactive) in assay [8]. The inhibition of aggregation in assay [2] is 1.2% (inactive). Also, the nuclei count in assay [2] was 87.1%; in assay [3], 152%. The fluorescence slope is -0.316 (inactive) in assay [4] and 0.0068 (inactive) in assay [6]. In addition, the NADPH fluorescence slope in assay [5] was -1.4e-06 (inactive).
Consider `Fc1ccccc1-c1nc(-c2ccccc2)no1`, for which the cell count in assay [1] came out at 632. In addition, the inhibition was 13.8% (inactive) in assay [1], -5.4% (inactive) in assay [3], -27.9% (inactive) in assay [7] and -60% (inactive) in assay [8]. Further, in assay [2], the inhibition of aggregation is 3.3% (inactive). For the same compound, the results for the nuclei count in assay [2] and in assay [3] were 103% and 97.2%, respectively. Also, the fluorescence slope is -0.554 (inactive) in assay [4] and 0.00608 (inactive) in assay [6]. For the same compound, the NADPH fluorescence slope in assay [5] was -7.9e-05 (inactive).
Regarding `COCCn1c(NCc2ccc(C)cc2)nc2c1c(=O)[nH]c(=O)n2C`, the cell count in assay [1] is 848. Also, the inhibition in assay [1] is 6.8% (inactive); in assay [3] it was 9.9% (inactive); in assay [7], 7.9% (inactive); in assay [8] it was 13.3% (inactive). Moreover, the inhibition of aggregation in assay [2] was 29.4% (inactive). Also, the nuclei count is 91.9% in assay [2] and 110% in assay [3]. Further, the fluorescence slope is -0.543 (inactive) in assay [4] and 0.00577 (inactive) in assay [6]. Moreover, the NADPH fluorescence slope in assay [5] is -2.1e-05 (inactive).
For the compound `CN1CCN(CC(=O)Nc2ccc(Cl)cc2Cl)CC1`, the cell count in assay [1] came out at 445. For the same compound, the inhibition was -3.5% (inactive) in assay [1], 66.8% (inactive) in assay [3], 11% (inactive) in assay [7] and 14.7% (inactive) in assay [8]. Moreover, the inhibition of aggregation in assay [2] is 0% (inactive). Also, the nuclei count in assay [2] was 103%; in assay [3], 78.8%. Besides, the results for the fluorescence slope in assay [4] and in assay [6] were -0.619 (inactive) and 0.00642 (inactive), respectively. Besides, the NADPH fluorescence slope in assay [5] was 7.6e-06 (inactive).
For the compound `CCOC(=O)c1sc2ncn(/N=C/N(C)C)c(=O)c2c1C`, the cell count in assay [1] came out at 415. Further, the inhibition in assay [1] was -2.7% (inactive); in assay [3], 20.9% (inactive); in assay [7] it was 5.64% (inactive); in assay [8], 6.76% (inactive). In addition, the inhibition of aggregation in assay [2] is 40.3% (active). Further, the nuclei count in assay [2] is 72.6%; in assay [3] it was 85.9%. Besides, the fluorescence slope was -0.385 (inactive) in assay [4] and 0.00524 (inactive) in assay [6]. Besides, the NADPH fluorescence slope in assay [5] is 6.4e-06 (inactive).
Turning to `Cc1ccc(NC(=O)C2CCCN2C(=O)Oc2ccccc2)cc1` (centres undefined), in assay [1], the cell count was determined as 344. Further, the inhibition in assay [1] was 6% (inactive); in assay [3], 26.5% (inactive); in assay [7], 5.65% (inactive); in assay [8] it was 12.3% (inactive). The inhibition of aggregation in assay [2] is 3.9% (inactive). Also, the results for the nuclei count in assay [2] and in assay [3] were 88.6% and 79.2%, respectively. The values for the fluorescence slope in assay [4] and in assay [6] were -0.41 (inactive) and 0.00654 (inactive), respectively. Further, the NADPH fluorescence slope in assay [5] is -6.8e-06 (inactive).
Regarding `CC1CCc2nc(NC(=O)CN3CCN(Cc4ccc5c(c4)OCO5)CC3)sc2C1` (centres undefined), the cell count in assay [1] was 641. Also, the inhibition in assay [1] is -9.3% (inactive); in assay [3], -24.4% (inactive); in assay [7], 11.9% (inactive); in assay [8], 10.6% (inactive). In addition, the inhibition of aggregation in assay [2] was 2% (inactive). The nuclei count in assay [2] was 100%; in assay [3], 97.3%. For the same compound, the fluorescence slope in assay [4] is -0.544 (inactive); in assay [6], 0.00492 (inactive). Moreover, in assay [5], the NADPH fluorescence slope is -6.2e-05 (inactive).
Consider `COCCOC(=O)C1=C(C)Nc2ncnn2C1c1ccc(F)cc1` (centres undefined), for which, in assay [1], the cell count worked out at 743. The inhibition in assay [1] is -0.4% (inactive); in assay [3] it was 12.9% (inactive); in assay [7], 6.2% (inactive); in assay [8], 19.4% (inactive). The inhibition of aggregation in assay [2] was 24.6% (inactive). Besides, the nuclei count in assay [2] came to 71.5%; in assay [3], 124%. In addition, the fluorescence slope was -0.369 (inactive) in assay [4] and 0.00592 (inactive) in assay [6]. In assay [5], the NADPH fluorescence slope was -0.000107 (inactive).
For `CC(C)(C)OC(=O)N1CCCC1C(=O)N1CCCC1C(=O)N1CCCC1C(=O)O` (stereo not drawn) (Boc-Pro-Pro-Pro-OH; configuration not given here), the cell count in assay [1] was 302. For the same compound, the inhibition is -6.9% (inactive) in assay [1], -59.4% (inactive) in assay [3], 5.97% (inactive) in assay [7] and 15.3% (inactive) in assay [8]. In addition, in assay [2], the inhibition of aggregation is 4.5% (inactive). In addition, the nuclei count came to 49.1% in assay [2] and 102% in assay [3]. Besides, the results for the fluorescence slope in assay [4] and in assay [6] were -0.571 (inactive) and 0.00689 (inactive), respectively. For the same compound, the NADPH fluorescence slope in assay [5] is -4.7e-05 (inactive).

As usually defined, the inhibition is the relative decrease from the control value, in per cent.
